{
  "source": "paper PMC3787871",
  "about": "(Bioorganic & medicinal chemistry letters, 2008)",
  "key": {"mGluR1 [1]": {"target": "T1, mGluR1 (Homo sapiens, UniProt Q13255)", "T1 sequence (Q13255 19-1194)": "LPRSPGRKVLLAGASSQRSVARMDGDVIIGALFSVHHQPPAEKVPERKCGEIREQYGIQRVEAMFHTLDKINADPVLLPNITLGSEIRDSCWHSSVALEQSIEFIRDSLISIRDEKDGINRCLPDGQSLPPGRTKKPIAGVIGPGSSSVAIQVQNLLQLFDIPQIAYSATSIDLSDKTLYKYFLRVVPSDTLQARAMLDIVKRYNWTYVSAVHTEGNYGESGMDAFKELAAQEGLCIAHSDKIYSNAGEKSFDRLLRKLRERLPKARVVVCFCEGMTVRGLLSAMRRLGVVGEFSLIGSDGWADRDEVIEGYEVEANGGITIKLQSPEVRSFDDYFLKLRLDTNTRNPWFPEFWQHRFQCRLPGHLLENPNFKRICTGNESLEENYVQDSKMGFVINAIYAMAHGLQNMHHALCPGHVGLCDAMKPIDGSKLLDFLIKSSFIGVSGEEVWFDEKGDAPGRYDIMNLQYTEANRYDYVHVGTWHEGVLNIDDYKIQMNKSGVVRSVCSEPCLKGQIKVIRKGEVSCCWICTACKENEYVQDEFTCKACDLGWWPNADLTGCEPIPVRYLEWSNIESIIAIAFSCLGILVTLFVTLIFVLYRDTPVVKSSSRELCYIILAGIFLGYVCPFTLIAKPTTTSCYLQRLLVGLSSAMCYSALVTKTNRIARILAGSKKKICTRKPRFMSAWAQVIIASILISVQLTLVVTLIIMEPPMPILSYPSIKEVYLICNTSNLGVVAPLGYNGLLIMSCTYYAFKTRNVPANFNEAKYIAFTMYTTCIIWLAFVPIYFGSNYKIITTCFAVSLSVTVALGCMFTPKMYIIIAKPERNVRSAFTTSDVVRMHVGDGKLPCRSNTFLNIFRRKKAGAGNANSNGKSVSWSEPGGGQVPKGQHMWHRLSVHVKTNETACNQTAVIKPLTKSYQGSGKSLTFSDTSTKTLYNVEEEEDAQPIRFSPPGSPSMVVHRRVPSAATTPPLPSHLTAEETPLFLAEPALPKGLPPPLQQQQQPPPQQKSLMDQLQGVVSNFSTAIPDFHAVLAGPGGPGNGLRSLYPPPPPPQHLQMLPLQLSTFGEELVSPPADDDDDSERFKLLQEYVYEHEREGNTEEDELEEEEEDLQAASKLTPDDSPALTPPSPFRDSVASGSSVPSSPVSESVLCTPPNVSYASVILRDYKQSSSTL", "conditions": "cited from earlier work"}, "mGluR4 [2]": {"test_system": "mGluR4", "conditions": "cited from earlier work; for EC50: mGluR4 PAM"}, "[3]": {"test_system": "preclinical Parkinson's disease models", "conditions": "cited from earlier work"}, "mGluR4 [4]": {"test_system": "mGluR4", "conditions": "cited from earlier work"}, "mGluR4 [5]": {"target": "T2, mGluR4 (Homo sapiens, UniProt Q14833)", "T2 sequence (Q14833 33-912)": "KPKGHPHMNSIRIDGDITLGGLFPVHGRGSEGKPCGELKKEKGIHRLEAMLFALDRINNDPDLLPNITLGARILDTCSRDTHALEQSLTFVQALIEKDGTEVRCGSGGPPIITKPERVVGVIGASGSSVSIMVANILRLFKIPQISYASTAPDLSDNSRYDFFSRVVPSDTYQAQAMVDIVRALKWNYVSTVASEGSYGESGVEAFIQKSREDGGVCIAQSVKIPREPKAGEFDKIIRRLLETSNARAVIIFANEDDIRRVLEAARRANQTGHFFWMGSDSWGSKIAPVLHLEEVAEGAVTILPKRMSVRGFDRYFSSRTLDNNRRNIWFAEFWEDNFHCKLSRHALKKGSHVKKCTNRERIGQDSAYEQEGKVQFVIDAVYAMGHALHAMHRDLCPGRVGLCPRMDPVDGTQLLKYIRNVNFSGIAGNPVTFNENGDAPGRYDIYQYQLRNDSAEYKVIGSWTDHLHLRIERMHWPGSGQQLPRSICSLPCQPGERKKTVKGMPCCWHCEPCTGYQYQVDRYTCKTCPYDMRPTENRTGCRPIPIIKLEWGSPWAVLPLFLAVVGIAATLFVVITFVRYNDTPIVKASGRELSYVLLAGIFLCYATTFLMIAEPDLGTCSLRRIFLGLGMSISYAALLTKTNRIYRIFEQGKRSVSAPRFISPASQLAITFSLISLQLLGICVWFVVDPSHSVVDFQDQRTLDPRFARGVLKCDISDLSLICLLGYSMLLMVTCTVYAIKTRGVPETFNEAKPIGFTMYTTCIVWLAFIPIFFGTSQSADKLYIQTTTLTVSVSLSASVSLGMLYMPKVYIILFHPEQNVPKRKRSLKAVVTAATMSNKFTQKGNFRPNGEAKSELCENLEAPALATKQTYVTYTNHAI", "experiment": "Receptor activation in mGluR4/Gqi5 CHO cells in the absence of glutamate", "assay_type": "cell-based", "conditions": "no EC20 glutamate added"}, "mGluR8": {"target": "mGluR8 (Homo sapiens, UniProt O00222)", "sequence (O00222 34-908, species assumed)": "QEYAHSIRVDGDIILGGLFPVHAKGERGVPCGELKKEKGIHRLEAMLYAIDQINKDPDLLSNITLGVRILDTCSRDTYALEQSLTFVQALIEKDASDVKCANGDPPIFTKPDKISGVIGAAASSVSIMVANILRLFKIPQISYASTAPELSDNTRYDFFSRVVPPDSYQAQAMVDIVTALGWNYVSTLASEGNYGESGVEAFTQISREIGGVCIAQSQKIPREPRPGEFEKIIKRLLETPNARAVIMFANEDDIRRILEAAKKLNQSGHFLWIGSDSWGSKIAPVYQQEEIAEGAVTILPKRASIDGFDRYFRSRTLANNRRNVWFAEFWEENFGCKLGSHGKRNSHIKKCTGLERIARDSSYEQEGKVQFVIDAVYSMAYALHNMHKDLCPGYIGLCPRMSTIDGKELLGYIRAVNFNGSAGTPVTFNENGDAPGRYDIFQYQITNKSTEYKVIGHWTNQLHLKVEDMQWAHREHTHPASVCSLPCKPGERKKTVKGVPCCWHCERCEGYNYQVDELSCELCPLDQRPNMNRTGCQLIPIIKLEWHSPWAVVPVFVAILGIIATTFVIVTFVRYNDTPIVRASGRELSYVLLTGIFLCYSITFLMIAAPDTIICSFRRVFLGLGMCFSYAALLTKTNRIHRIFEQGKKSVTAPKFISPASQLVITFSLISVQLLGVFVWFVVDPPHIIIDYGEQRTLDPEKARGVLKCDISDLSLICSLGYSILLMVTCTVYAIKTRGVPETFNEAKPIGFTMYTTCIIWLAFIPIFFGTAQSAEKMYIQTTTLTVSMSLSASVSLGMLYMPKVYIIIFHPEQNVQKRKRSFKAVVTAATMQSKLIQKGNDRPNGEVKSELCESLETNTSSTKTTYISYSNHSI", "experiment": "EC20 activation assay, mGluR8", "assay_type": "cell-based", "conditions": "at 30 μM"}, "mGluR4 [6]": {"target": "T2, mGluR4", "experiment": "Potentiation of an EC20 of glutamate in human mGluR4/Gqi5 CHO cells", "assay_type": "cell-based", "conditions": "for mGluR4 PAM activity (in words): potentiation of EC20 glutamate, mGluR4/Gqi5 CHO cells; for loss in potency relative to 6: mGluR4 PAM EC50 versus re-synthesized 6"}, "mGluRs": {"test_system": "mGluRs", "experiment": "Selectivity screen across the mGluRs", "assay_type": "cell-based"}, "mGluR1 [7]": {"target": "T1, mGluR1", "experiment": "mGluR1 antagonist activity", "assay_type": "cell-based"}, "mGluR1 [8]": {"target": "T1, mGluR1", "experiment": "EC20 activation assay, mGluR1", "assay_type": "cell-based", "conditions": "at 30 μM"}, "mGluR4 [9]": {"target": "T2, mGluR4", "assay_type": "cell-based", "conditions": "at 30 μM compound", "procedure,_shortened": "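Human mGluR4 co-expressed with chimeric Gqi5 in CHO cells. Glutamate concentration–response curves run with and without 30 μM test compound; fold shift taken as the leftward displacement of the glutamate curve. Responses expressed as % of maximal glutamate response. Average of at least three independent determinations, each in triplicate.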"}},
  "note": "Entries after “also recorded” stand apart in the source; their conditions may differ.",
  "data": [
    {"smiles": "Cc1ccc(-n2ncc3c(N4CCCC(C)C4)ncnc32)c(C)c1", "note": "(stereo not shown) [Compound 4]", "values": [
      {"measurement": "mGluR1 antagonist activity (in words)", "setting": "mGluR1 [1]", "value": "significant mGluR1 antagonist activity"},
      {"measurement": "IC50", "setting": "mGluR1 [1]; read-out: IC50 (full antagonist of mGluR1)", "value": 2600, "unit": "nM"},
      {"measurement": "fold shift of the glutamate response", "setting": "mGluR4 [2]", "value": 11.8, "unit": "fold"},
      {"measurement": "EC50", "setting": "mGluR4 [2]", "value": 5000, "unit": "nM"}
    ]},
    {"smiles": "O=C(O)[C@H]1CCCC[C@H]1C(=O)Nc1cc(Cl)cc(Cl)c1", "note": "[Compound 5]", "values": [
      {"measurement": "EC50", "setting": "mGluR4 [2]", "value": 750, "unit": "nM"},
      {"measurement": "efficacy in preclinical Parkinson's disease models", "setting": "[3]", "value": "displayed efficacy in preclinical Parkinson’s disease models"},
      {"measurement": "allosteric agonist activity", "setting": "mGluR4 [4]", "value": "significant allosteric agonist activity"}
    ]},
    {"smiles": "Cc1nc2ccccc2nc1N/N=C/c1ccc(O)cc1", "note": "[Compound 6, (E)-4-((2-(3-methylquinoxalin-2-yl)hydrazono)methyl) phenol]", "values": [
      {"measurement": "effect on mGluR4 in the absence of glutamate", "setting": "mGluR4 [5]", "value": "no effect; also recorded: do not elicit receptor activation"},
      {"measurement": "activation of mGluR8", "setting": "mGluR8", "value": "moderate activation"},
      {"measurement": "EC50", "setting": "mGluR4 [6]", "value": 650, "unit": "nM"},
      {"measurement": "mGluR4 PAM activity (in words)", "setting": "mGluR4 [6]", "value": "Concentration-dependent potentiation"},
      {"measurement": "antagonism of mGluRs", "setting": "mGluRs; EC80 assay", "value": "not an antagonist of any mGluR"},
      {"measurement": "selectivity across the mGluRs", "setting": "mGluRs; activation (EC20 glutamate potentiation) and inhibition (depression of EC80) assays", "value": "highly selective for mGluR4"},
      {"measurement": "mGluR1 antagonist activity", "setting": "mGluR1 [7]", "value": "devoid of mGluR1 antagonist activity; also recorded: did not exhibit mGluR1 antagonist activity"},
      {"measurement": "activation of mGluR1", "setting": "mGluR1 [8]", "value": "moderate activation"}
    ]},
    {"smiles": "Cc1ccc(N2C(=O)c3ccccc3NC2C(C)c2ccccc2)cc1", "note": "(stereo not shown) [Compound 7]", "values": [
      {"measurement": "fold shift of the glutamate response curve (leftward)", "setting": "mGluR4 [9]", "value": 2.7, "unit": "fold"},
      {"measurement": "EC50", "setting": "mGluR4 [6]", "value": 1800, "unit": "nM"}
    ]},
    {"smiles": "Cc1nc2ccccc2nc1N/N=C/c1cccc(O)c1", "note": "[Compound 12a]", "values": [
      {"measurement": "loss in potency relative to 6", "setting": "mGluR4 [6]", "value": "> 3", "unit": "fold"}
    ]},
    {"smiles": "Cc1nc2ccccc2nc1N/N=C/c1ccccc1O", "note": "[Compound 12b]", "values": [
      {"measurement": "loss in potency relative to 6", "setting": "mGluR4 [6]", "value": "> 6", "unit": "fold"}
    ]},
    {"smiles": "Cc1nc2ccccc2nc1N/N=C/c1ccc(F)cc1", "note": "[Compound 12c]", "values": [
      {"measurement": "mGluR4 PAM activity (in words)", "setting": "mGluR4 [6]", "value": "afforded mGluR4 PAM activity"}
    ]},
    {"smiles": "Cc1nc2ccccc2nc1N/N=C/c1ccccc1", "note": "[Compound 12d]", "values": [
      {"measurement": "mGluR4 PAM activity (in words)", "setting": "mGluR4 [6]", "value": "afforded mGluR4 PAM activity"}
    ]},
    {"smiles": "O=C(Nc1ccccc1)[C@]12C[C@H]1/C(=N\\O)c1ccccc1O2", "note": "[PHCCC, N-phenyl-7-(hydroxyimino) cyclopropa(b)chromen-1a-carboxamide]", "values": [
      {"measurement": "mGluR1 antagonist activity (in words)", "setting": "mGluR1 [1]", "value": "significant mGluR1 antagonist activity"}
    ]}
  ]
}
